From ChEMBL document CHEMBL4396943, “The tetrahydroxanthone-dimer phomoxanthone A is a strong inducer of apoptosis in cisplatin-resistant solid cancer cells” (Bioorg Med Chem, 2019) come the findings set out here.

What is called pIC50 is the IC50 on a negative log10 scale, so that one unit is a factor of ten.

pIC50: −log10 of the molar value. The source made the active and inactive calls. The rule behind the calls is not given here.

Assay [1] deals with A2780. The experiment in a line: Induction of apoptosis in human A2780 cells assessed as plasma membrane damage at 1 to 10 uM incubated for 24 hrs by propidium iodide staining based flow cytometry. In kind it is functional, cell-based. Put shortly: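 Cells exposed to PXA for 24 h, trypsinised, pelleted at 4 °C, stained with 100 µg/ml propidium iodide, diluted in sheath fluid and read by flow cytometry. Positive control was 0.2% Triton X-100 (20 min). Three experiments, mean ± SEM.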
A general note: A flow cytometer gives signals particle by particle.

The next assay concerns HCT-116. The experiment in a line: Antiproliferative activity against human HCT116 cells assessed as reduction in cell viability incubated for 72 hrs by MTT assay. Format: functional, cell-based. The following applies: HCT-116, 72 h. The method, boiled down:
(§1)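 Cells seeded overnight in 96-well plates, then exposed to increasing concentrations (compound dissolved in DMSO, diluted in medium) for the stated time. MTT (5 mg/ml in PBS) added for 15 min, formazan dissolved in DMSO, absorbance read at 544 nm minus 690 nm background. IC50 = concentration giving 50% signal decrease. At least three independent experiments in triplicate.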
(Tetrazolium assays rely on reduction of a dye to a coloured formazan, in cell work by metabolically active cells.)

For another assay, the system named is KYSE-510. Description: Potency index, ratio of cisplatin IC50 to compound IC50 for antiproliferative activity in cisplatin resistant human KYSE-510 cells assessed as reduction in cell viability incubated for 72 hrs by MTT assay. In kind it is functional. Put shortly:
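Cells seeded in 96-well plates overnight, exposed 72 h to increasing concentrations. MTT (5 mg/ml) added for 15 min, formazan dissolved in DMSO, absorbance read at 544 nm with 690 nm background subtracted. IC50 is the concentration reducing signal by 50%. Three independent experiments in triplicate. CisR sublines made by weekly intermittent cisplatin exposure for 24–30 weeks.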

Assay [2] deals with A2780cisR. The experiment in a line: Induction of apoptosis in human A2780cisR cells assessed as decrease in mitochondrial membrane potential at 1 uM incubated for 24 hrs by TMRE staining based flow cytometry. Format: functional, cell-based. The method, boiled down:
(§2)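 Cells seeded overnight; complete medium swapped for FBS-free medium just before treatment to avoid TMRE ester cleavage. Exposure to PXA for 1 h, 2 h or 24 h. TMRE staining 20 min, cells collected by trypsinisation, ΔΨm read by flow cytometry. Medium served as negative control, 20 µM CCCP as positive control. Mean ± SEM reported.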

In assay [3] the test system is A2780cisR. The experiment in a line: Cell cycle arrest in human A2780cisR cells assessed as accumulation at G1 phase at 5 uM incubated for 24 hrs by propidium iodide staining based flow cytometry (reference value: 68.7%). Format: functional. The method, boiled down: (§3)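 After 24 h exposure, cells washed in ice-cold PBS. About 2 million cells fixed in cold 70% ethanol at −20 °C for at least 24 h. Stained with 0.1% Triton X-100, 200 µg/ml RNase A and 20 µg/ml propidium iodide in PBS, 15 min at 37 °C in the dark. DNA content read by flow cytometry with doublet discrimination. Medium as untreated control, paclitaxel as G2/M control. Three independent experiments.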

The next assay is filed under the species Homo sapiens. The experiment in a line: Ratio of IC50 for induction of mitochondrial membrane depolarization in cisplatin resistant human J82 cells to IC50 for induction of mitochondrial membrane depolarization in human A2780cisR cells after 2 hrs by TMRE staining based flow cytometry. Format: functional, cell-based. Put shortly:
as §2

Assay [4] relates to A2780cisR. The experiment in a line: Effect on ROS generation in human A2780cisR cells at 316 nM incubated for 18 hrs by H2DCFDA staining based flow cytometry. In kind it is functional, cell-based. The method, boiled down:
(§4)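 Cells plated in 24-well plates (about 150,000/well) overnight, then exposed 18 h. Washed and moved to phenol red-free, serum-free RPMI-1640, then loaded with 10 µM H2DCF-DA for 30 min at 37 °C in the dark. One aliquot read directly, the other after 250 µM H2O2 for 1 h at 37 °C. DCF fluorescence read by flow cytometry. Three independent experiments.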

The subject of assay [5] is A2780. Description: Induction of apoptosis in human A2780 cells assessed as decrease in mitochondrial membrane potential at 1 uM incubated for 24 hrs by TMRE staining based flow cytometry. Format: functional, cell-based. Put shortly: (§5)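 Cells seeded overnight; medium switched to FBS-free just before treatment to avoid TMRE ester cleavage. Exposure 1 h, 2 h or 24 h, then TMRE staining for 20 min. Cells trypsinized, centrifuged at 4 °C and read by flow cytometry. Medium as negative control, 20 µM CCCP as positive control. […]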

The subject of assay [6] is A2780cisR. Description: Induction of apoptosis in human A2780cisR cells assessed as increase in intracellular calcium level at 1 to 30 uM incubated for 30 mins by fluorimetry. Format: functional, cell-based. The method, boiled down:
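Cells seeded in 96-well plates overnight, washed twice with Krebs-HEPES buffer, loaded 1 h at 37 °C in the dark with Oregon Green BAPTA-1 AM (final 3 µM) and Pluronic F-127. Buffer replaced, PXA added, fluorescence at 544 nm recorded for 30 min, with or without 1 mM extracellular Ca2+. Three experiments, mean ± SEM.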
In general terms: Calcium assays in cells follow changes in intracellular calcium, usually with a dye or a luminescent sensor.

For assay [7], the system named is A2780. Description: Induction of apoptosis in human A2780 cells assessed as depolarization of mitochondrial membrane potential at 1 uM by TMRE staining based flow cytometry. To be noted: TDE = time-dependent effect. In kind it is functional, cell-based. Put shortly:
as §5

The test system of assay [8] is A2780. Description: Effect on ROS generation in human A2780 cells at 316 nM incubated for 18 hrs by H2DCFDA staining based flow cytometry. Format: functional, cell-based. The method, boiled down: as §4
The subject of assay [9] is J82. Description: Induction of apoptosis in cisplatin resistant human J82 cells assessed as depolarization of mitochondrial membrane potential at 5 to 10 uM incubated for 2 hrs by hoechst 33342 staining based fluorescence microscopy. In kind it is functional. Put shortly: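 J82CisR cells exposed 2 h, then labelled with TMRE and Hoechst 33342 for 20 min. TMRE signal imaged on a high-content fluorescence imaging platform. Untreated medium control and 20 µM CCCP positive control.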

In assay [10] the test system is A2780. The experiment in a line: Reduction of H2O2-induced ROS generation in human A2780 cells at 316 nM incubated for 18 hrs by H2DCFDA staining based flow cytometry. In kind it is functional, cell-based. The method, boiled down: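 Cells plated overnight in growth medium (approx. 150,000 cells/well), exposed to compound for 18 h. Then washed with PBS and moved to phenol red-free RPMI-1640 without FBS or antibiotics. Loaded with 10 µM H2DCF-DA, 30 min, 37 °C, dark. One aliquot then given 250 µM H2O2 for 1 h at 37 °C in the dark. DCF fluorescence read by flow cytometry; three independent experiments.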

For assay [11], the system named is J82. Description: Cell cycle arrest in human J82 cells assessed as accumulation at G1 phase at 10 uM incubated for 24 hrs by propidium iodide staining based flow cytometry (reference value: 69.6%). In kind it is functional. The method, boiled down: as §3
Assay [12] concerns A2780. Description: Antiproliferative activity against human A2780 cells assessed as reduction in cell viability incubated for 24 hrs by MTT assay. Format: functional, cell-based. To be noted: A2780, 24 h. Put shortly:
as §1

For assay [13], the system named is A2780. The experiment in a line: Induction of apoptosis in human A2780 cells assessed as nuclear condensation by measuring reduced size and increased intensity of nuclei at 10 uM incubated for 24 hrs by hoechst 33342 staining based fluorescence microscopy. Format: functional, cell-based.
Assay [14] deals with A2780cisR. The experiment in a line: Induction of apoptosis in human A2780cisR cells assessed as decrease in cIAP expression at 5 uM incubated for 24 hrs by proteome profiler analysis. In kind it is functional, cell-based. The method, boiled down: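 A2780 and A2780CisR cells treated 24 h with 5 µM PXA; apoptosis-related proteins profiled with a human apoptosis antibody array following kit instructions.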

The subject of assay [15] is J82. Description: Induction of apoptosis in cisplatin resistant human J82 cells assessed as depolarization of mitochondrial membrane potential incubated for 2 hrs by TMRE staining based flow cytometry. Format: functional, cell-based. Put shortly:
as §5

As to `CC(=O)OC[C@]12Oc3c(-c4ccc(O)c5c4O[C@@]4(COC(C)=O)C(=C(O)C[C@@H](C)[C@H]4OC(C)=O)C5=O)ccc(O)c3C(=O)C1=C(O)C[C@@H](C)[C@H]2OC(C)=O` [PHOMOXANTHONE A], the outcome in the assay on A2780 [1], in the assay with A2780cisR [4] and with A2780 [8] was inactive. In addition, the negative-log IC50 (pIC50) is 5.74 in the assay on HCT-116; 5.84 with A2780 [12] (read-out: IC50); 5.56 in the assay on J82 [15] (J82, 2 h). Besides, the entries for the “Ratio IC50” value with KYSE-510 and in the assay listed under Homo sapiens were 2 - 10 and 3, respectively. For the same compound, the outcome with A2780cisR [2], in the assay with A2780 [5], in the assay on A2780cisR [6], with A2780 [13] and with A2780cisR [14] was Active. Further, the Activity is 83.3% in the assay with A2780cisR [3]; “Tde” with A2780 [7]; 100% in the assay on J82 [9]; 70.9% with J82 [11]; “Dose-dependent effect” in the assay with J82 [15]. Further, in the assay on A2780 [10], the inhibition entry is “inactive”. Further, the IC50 in the assay with A2780 [12] (read-out: pIC50 (converted)) is 1450 nM.
